Measurements as given in ChEMBL document CHEMBL4828710, “Lead optimization to improve the antiviral potency of 2-aminobenzamide derivatives targeting HIV-1 Vif-A3G axis” (Eur J Med Chem, 2021).
Active and inactive are the calls of the source. The calls are words filed in the database; no cut-off is given here.

What was measured:
[1] = test system: Human immunodeficiency virus 1; assay: Antiviral activity against HIV13B infected in human H9 cells assessed as p24 level incubated for 7 days by ELISA; format: functional, organism-based; conditions: Human immunodeficiency virus 1, 3B, H9, 168 h
Method in brief: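 H9 cells were infected with HIV-1 IIIB at MOI 0.03 for 2 h, washed three times and resuspended in RPMI-1640. Infected cells (4 × 10⁴/well) were cultured with serially diluted compound at 37 °C in 5% CO₂ for 7 days. Supernatant p24 was measured by in-house ELISA, and EC50 was calculated.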

H9 [2] = assay: Cytotoxicity against human H9 cells assessed as cell viability incubated for 7 days by MTT colorimetric assay; format: functional; conditions: H9, 168 h, time 7 day
Method in brief: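 H9 cells (2 × 10⁵/well) were incubated with varying compound concentrations in RPMI-1640 with 10% FBS at 37 °C in 5% CO₂ for seven days. Viability was read by MTT colorimetric assay, and CC50 was calculated.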

[3] = Therapeutic index, ratio of CC50 for cytotoxicity against human H9 cells to EC50 for antiviral activity against HIV13B; format: toxicity, cell-based; conditions: read-out: TI
Method in brief: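 TI = CC50/EC50. For EC50, H9 cells were infected with HIV-1 IIIB at MOI 0.03 for 2 h, washed three times, plated at 4 × 10⁴ cells/well with serial compound dilutions, and kept 7 days at 37 °C, 5% CO₂; supernatant p24 was read by in-house ELISA. For CC50, uninfected H9 cells at 2 × 10⁵/well in RPMI-1640 with 10% FBS were kept 7 days, then read by MTT.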

H9 [4] = assay: Reduction in HIV1 Vif expression in HIV1 infected human H9 cells assessed as for 48 hrs by western blotting analysis; format: functional, cell-based; conditions: Human immunodeficiency virus 1, dose 2-50 µM
Method in brief: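 Cells were exposed to the compound at […] at 37 °C for 48 h, then washed with ice-cold PBS and lysed in RIPA buffer. A3G-HA and Vif were resolved by SDS-PAGE and transferred to PVDF. Blots were probed overnight at 4 °C with primary antibodies, then 2 h at room temperature with HRP secondary antibodies. Bands were visualized by chemiluminescence on X-ray film.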

[5] = test system: Human immunodeficiency virus 1; assay: Antiviral activity against IN resistant HIV1 pYU2G14OS/Q148H infected in human TZM-bl cells assessed as inhibition of replication for 48 hrs by microplate reader method; format: functional, organism-based; conditions: Human immunodeficiency virus 1, pYU2G14OS/Q148H
[6] = test system: Human immunodeficiency virus 1; assay: Antiviral activity against NRTI resistant HIV1-4755-5 infected in human TZM-bl cells assessed as inhibition of replication for 48 hrs by microplate reader method; format: functional, organism-based; conditions: Human immunodeficiency virus 1, 4755-5, TZM-bl
[7] = test system: Human immunodeficiency virus 1; assay: Antiviral activity against NNRTI resistant HIV1 A17 infected in human TZM-bl cells assessed as inhibition of replication for 48 hrs by microplate reader method; format: functional, organism-based; conditions: Human immunodeficiency virus 1, A17, TZM-bl
[8] = test system: Human immunodeficiency virus; assay: Antiviral activity against FI resistant HIV PNL4-3-3gp41(364)V38A N42T infected in human TZM-bl cells assessed as inhibition of replication for 48 hrs by microplate reader method; format: functional, organism-based
[9] = biological target: Virion infectivity factor (Human immunodeficiency virus type 1 group M subtype B (isolate NY5)(HIV-1)) (UniProt P12504); assay: Reversal of HIV1 Vif mediated A3G degradation in HIV1 infected human H9 cells for 48 hrs by western blotting analysis; format: cell-based; conditions: Human immunodeficiency virus 1
Method in brief: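 Cells expressing A3G-HA and Vif were treated with compound at 50, 10 and 2 (three concentrations) at 37 °C for 48 h. They were then washed in ice-cold PBS and lysed in RIPA. A3G-HA and Vif were detected by SDS-PAGE, PVDF transfer, primary antibodies overnight at 4 °C, and HRP secondary for 2 h at room temperature, with chemiluminescence on X-ray film.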

[10] = test system: Human immunodeficiency virus 1; assay: Antiviral activity against PI resistant HIV-1 L70R/M461/L63P/V82T/184V infected in human TZM-bl cells assessed as inhibition of replication for 48 hrs by microplate reader method; format: functional, organism-based; conditions: Human immunodeficiency virus 1, L70R/M461/L63P/V82T/184V

Sequence of Virion infectivity factor (Human immunodeficiency virus type 1 group M subtype B (isolate NY5)(HIV-1)) (P12504 whole entry): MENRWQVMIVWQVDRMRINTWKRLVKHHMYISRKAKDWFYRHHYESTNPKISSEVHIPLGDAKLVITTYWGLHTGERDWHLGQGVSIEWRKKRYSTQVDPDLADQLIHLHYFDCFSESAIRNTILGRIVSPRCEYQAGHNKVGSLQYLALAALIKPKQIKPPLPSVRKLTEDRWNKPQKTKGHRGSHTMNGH

SMILES | EC50 [1] | CC50 (H9 [2]) | selectivity ratio [3] | also measured
Nc1cccc(S(=O)(=O)c2ccc([N+](=O)[O-])cc2)c1C(=O)Nc1ccc(O)cc1 | 4.59 µM | 32.5 µM | – | –
COc1cccc(NC(=O)c2c(N)cccc2S(=O)(=O)c2ccc([N+](=O)[O-])cc2)c1 | > 100 µM | – | – | –
COc1ccccc1NC(=O)c1c(N)ncnc1Sc1ccc([N+](=O)[O-])cc1 | 9.73 µM | 32.9 µM | 3.38 | –
COc1cc(NC(=O)c2c(N)cccc2S(=O)(=O)c2ccc([N+](=O)[O-])cc2)cc(OC)c1 | > 100 µM | – | – | –
COc1ccc(OC)c(NC(=O)c2c(N)cccc2S(=O)(=O)c2ccc([N+](=O)[O-])cc2)c1 | 3.97 µM | > 200 µM | > 50.4 | –
COc1ccc(O)cc1NC(=O)c1c(N)cccc1Sc1ccc([N+](=O)[O-])cc1 | 0.47 µM | > 100 µM | > 213 | –
COc1ccc(NC(=O)c2c(N)cccc2S(=O)(=O)c2ccc([N+](=O)[O-])cc2)cc1OC | 15.5 µM | > 100 µM | > 6.45 | –
COc1ccc(OCCN2CCOCC2)cc1NC(=O)c1c(N)cccc1Sc1ccc([N+](=O)[O-])cc1 | > 100 µM | – | – | –
COc1cc(O)ccc1NC(=O)c1c(N)cccc1S(=O)(=O)c1ccc([N+](=O)[O-])cc1 | 5.77 µM | 54.7 µM | 9.48 | –
COc1ccc(C(=O)O)cc1NC(=O)c1c(N)cccc1Sc1ccc([N+](=O)[O-])cc1 | 0.42 µM | > 100 µM | > 238 | –
COc1ccc(OCCO)cc1NC(=O)c1c(N)cccc1Sc1ccc([N+](=O)[O-])cc1 | > 100 µM | – | – | –
COc1ccc(NC(=O)c2c(N)cccc2S(=O)(=O)c2ccc([N+](=O)[O-])cc2)c(OC)c1 | 3.58 µM | > 100 µM | > 27.9 | –
COc1ccc(OC)c(NC(=O)c2c(N)cccc2Sc2ccc([N+](=O)[O-])cc2)c1 | 4.05 µM | > 200 µM | > 49.4 | –
COc1ccc(F)cc1NC(=O)c1c(N)cccc1Sc1ccc([N+](=O)[O-])cc1 | 2.12 µM | > 100 µM | > 47.2 | –
Nc1ccn([C@@H]2CS[C@H](CO)O2)c(=O)n1 [LAMIVUDINE] | 0.21 µM | > 200 µM | > 976 | –
COc1ccc(F)cc1NC(=O)c1c(N)ncnc1Sc1ccc([N+](=O)[O-])cc1 | 41.1 µM | 26.6 µM | 0.65 | –
COc1ccc(NC(=O)c2c(N)cccc2S(=O)(=O)c2ccc([N+](=O)[O-])cc2)cc1O | > 100 µM | – | – | –
COc1ccc(Cl)cc1NC(=O)c1c(N)ncnc1Sc1ccc([N+](=O)[O-])cc1 | 20 µM | 2.22 µM | 0.11 | –
COc1ccccc1NC(=O)c1c(N)cccc1S(=O)(=O)c1ccc([N+](=O)[O-])cc1 | 0.34 µM | > 468 µM | > 1380 | –
Nc1cccc(S(=O)(=O)c2ccc([N+](=O)[O-])cc2)c1C(=O)Nc1ccc(Cl)cc1F | 10.3 µM | > 100 µM | > 9.71 | –
COc1ccc(C(=O)O)cc1NC(=O)c1c(N)cccc1S(=O)(=O)c1ccc([N+](=O)[O-])cc1 | > 100 µM | – | – | –
COc1ccc(OCCCO)cc1NC(=O)c1c(N)cccc1Sc1ccc([N+](=O)[O-])cc1 | > 100 µM | – | – | –
Cc1cc(C)cc(NC(=O)c2c(N)cccc2S(=O)(=O)c2ccc([N+](=O)[O-])cc2)c1 | 26.4 µM | > 100 µM | > 3.79 | –
COc1ccc(O)cc1NC(=O)c1c(N)cccc1S(=O)(=O)c1ccc([N+](=O)[O-])cc1 | 0.07 µM | 259 µM | 3700 | Activity (H9 [4]): Active; EC50 [5]: 3.74 µM; EC50 [6]: 8.4 µM; EC50 [7]: 46.4 µM; EC50 [8]: 3.02 µM; Activity [9]: Dose-Dependent Effect; EC50 [10]: 4.39 µM
COc1ccc(NC(=O)c2c(N)cccc2S(=O)(=O)c2ccc([N+](=O)[O-])cc2)cc1 | > 100 µM | – | – | –
COc1ccc(F)cc1NC(=O)c1c(N)cccc1S(=O)(=O)c1ccc([N+](=O)[O-])cc1 | 1.93 µM | 89.6 µM | 46.4 | –
Nc1cccc(S(=O)(=O)c2ccc([N+](=O)[O-])cc2)c1C(=O)Nc1cccc(O)c1 | > 100 µM | – | – | –
Cc1cc(Br)ccc1NC(=O)c1c(N)cccc1S(=O)(=O)c1ccc([N+](=O)[O-])cc1 | > 100 µM | – | – | –
COc1ccc(O)cc1NC(=O)c1c(N)ncnc1Sc1ccc([N+](=O)[O-])cc1 | 40.6 µM | 35.8 µM | 0.88 | –
